# What was measured:
# [1] = Inhibition of influenza A virus His-tagged H3N2 RNA polymerase PB2 cap-binding domain interaction with EDA-m7GpppA by AlphaScreen assay
# Summary of the method: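 His-tagged H3N2 PB2 cap-binding domain binding a biotinylated cap analogue (Biotin-EDA-m7GpppA), read by AlphaScreen with Ni(II)-chelate beads at 7.5 µg/ml each. Compound was 11-point 1:1 serially diluted from 200 µM. Incubation at room temperature in subdued light. IC50 reported.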
# [2] = Inhibition of influenza A virus biotinylated GST-His-tagged H3N2 RNA polymerase PB2 cap-binding domain interaction with EDA-m7GpppA by AlphaScreen assay
# [3] = Inhibition of influenza A virus RNA polymerase PB2 domain-mediated cap binding
# Influenza A virus [4] = assay: Antiviral activity against Influenza A virus (A/Aichi/2/68(H3N2)) VR-547 infected in MDCK cells assessed as reduction in virus-induced cytopathic effect at 50 uM after 48 hrs by CellTiter-Glo assay; assay type: functional, Influenza A virus (A/Aichi/2/1968(H3N2)); set-up: scale not given: the % may be the effect or the level left
# Influenza A virus [5] = assay: Binding affinity to influenza A virus H5N1 RNA polymerase PB2 cap-binding domain at 10 uM by biacore-based SPR analysis
# Summary of the method: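 Purified H5N1 PB2 cap-binding domain amine-coupled to a CM7 chip at 30 µg/ml in 10 mM phosphate pH 6.5 with 5 mM m7GTP, giving about 7000 RU. Compound injected at 10 µM final (0.5% DMSO) in Tris/EDTA/NaCl/P20/1 mM DTT running buffer at 10 µL/min. Sensorgrams were double-referenced and DMSO-corrected.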
# [6] = Binding affinity to influenza A virus H5N1 RNA polymerase PB2 cap-binding domain by biacore-based SPR analysis
# Summary of the method: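 H5N1 PB2-CBD was immobilised by amine coupling (30 µg/ml, with 5 mM m7GTP, pH 6.5; about 7000 RU). Analyte was run over 200 µM to 1 nM in Tris/EDTA/NaCl/P20/DTT buffer with 0.5% DMSO. Data were double-referenced and DMSO-corrected. KD came from a linear curve fit.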
SMILES,IC50 [1],IC50 [2],IC50 [3],Activity (Influenza A virus [4]),RU (Influenza A virus [5]),Kd [6]
C[n+]1cn(CC(=O)N[C@H](CC(=O)O)C(=O)O)c2nc(N)nc([O-])c21,91 µM,≥ 200 µM,,,,
NC(=O)c1cc(C(=O)Cn2c[n+](Cc3ccccc3)c3c([O-])nc(N)nc32)ccc1O,195 µM,≥ 200 µM,,,,
C[n+]1cn(CC(=O)c2ccc(O)c(C(=O)O)c2)c2nc(N)nc([O-])c21,0.6 µM,2.2 µM,,,,
C[n+]1cn(CC(=O)N[C@H](Cc2ccccc2)C(=O)O)c2nc(NCCCCC(=O)O)nc([O-])c21,53 µM,≥ 200 µM,,,,
Nc1nc2c(c(=O)[nH]1)[n+](Cc1ccccc1)cn2CCCCO,≥ 200 µM,≥ 200 µM,45 µM,,,
C[n+]1cn(CC(=O)O)c2nc(NCCCCC(=O)O)nc([O-])c21,95 µM,≥ 200 µM,,,,
C[n+]1cn(CC(=O)N[C@@H](CCC(=O)O)C(=O)O)c2nc(N)nc([O-])c21,45 µM,≥ 200 µM,,-1.8%,13.8,
C[n+]1cn(-c2ccccc2)c2nc(N)nc([O-])c21,140 µM,≥ 200 µM,,,,
C[n+]1cn(CC(=O)NCC(=O)O)c2nc(N)nc([O-])c21,≥ 200 µM,≥ 200 µM,,,,
C[n+]1cn(-c2ccc(C(=O)O)cc2)c2nc(N)nc([O-])c21,181 µM,≥ 200 µM,,,,
C[n+]1cn(CCCCCC(=O)O)c2nc(N)nc([O-])c21,≥ 200 µM,≥ 200 µM,,,,
C[n+]1cn(C(C(=O)c2ccccc2)c2ccccc2)c2nc(N)nc([O-])c21 (stereo not given),42 µM,≥ 200 µM,,,,
C[n+]1cn(-c2cccc(C(=O)O)c2)c2nc(N)nc([O-])c21,44 µM,≥ 200 µM,,,,
C[n+]1cn(CC(=O)c2ccc3c(c2)NC(=O)CO3)c2nc(N)nc([O-])c21,23 µM,≥ 200 µM,,,,
C[n+]1cn(CC(=O)c2ccc(O)c(C(N)=O)c2)c2nc(N)nc([O-])c21,7.5 µM,≥ 200 µM,,-0.2%,85.8,13 µM
C[n+]1cn(CC(=O)N[C@H](Cc2ccccc2)C(=O)O)c2nc(N)nc([O-])c21,65 µM,≥ 200 µM,,,,
NC(=O)c1cc(C(=O)Cn2cnc3c(=O)[nH]c(N)nc32)ccc1O,49 µM,141 µM,,-0.5%,20.4,
C[n+]1cn(CC(=O)N[C@@H](Cc2ccc(O)cc2)C(=O)O)c2nc(N)nc([O-])c21,80 µM,≥ 200 µM,,,,
C[n+]1cn(CC(=O)N[C@@H](Cc2ccccc2)C(=O)O)c2nc(N)nc([O-])c21,88 µM,≥ 200 µM,,,,

SMILES,IC50 [1],IC50 [2],IC50 [3],Activity (Influenza A virus [4]),RU (Influenza A virus [5]),Kd [6]
C[n+]1cn(CC(=O)O)c2nc(N)nc([O-])c21,≥ 200 µM,≥ 200 µM,,,,
C[n+]1cn(CCC(=O)O)c2nc(N)nc([O-])c21,≥ 200 µM,≥ 200 µM,,,,
COc1ccc(-n2c[n+](C)c3c([O-])nc(N)nc32)cc1OC,50 µM,≥ 200 µM,,,,
C[n+]1cn(CC(=O)c2ccc3ccccc3c2)c2nc(N)nc([O-])c21,7.6 µM,≥ 200 µM,,-3.2%,,
CC(=O)Nc1nc([O-])c2c(n1)n(CC(=O)c1ccc(O)c(C(N)=O)c1)c[n+]2C,129 µM,≥ 200 µM,,,,
C[n+]1cn(CCCC(=O)O)c2nc(N)nc([O-])c21,≥ 200 µM,≥ 200 µM,,,,
CC[n+]1cn(CC(=O)c2ccc(O)c(C(N)=O)c2)c2nc(N)nc([O-])c21,3.6 µM,≥ 200 µM,,0.3%,,
C[n+]1cn(CCCCC(=O)O)c2nc(NCCCCC(=O)O)nc([O-])c21,5.3 µM,≥ 200 µM,,-3.3%,17.5,
C[n+]1cn(CCCC(=O)O)c2nc(NCCCC(=O)O)nc([O-])c21,141 µM,≥ 200 µM,,,,
CC(C(=O)c1ccccc1)n1c[n+](C)c2c([O-])nc(N)nc21 (stereo not given),65 µM,≥ 200 µM,,,,
C[n+]1cn(CC(=O)Nc2cc(C(=O)O)cc(C(=O)O)c2)c2nc(N)nc([O-])c21,≥ 200 µM,≥ 200 µM,,,,
Nc1nc2c(ncn2CC(=O)c2ccc(O)c(C(=O)O)c2)c(=O)[nH]1,5.6 µM,4.8 µM,,1.1%,22.6,
C[n+]1cn(CC(=O)c2ccccc2)c2nc(N)nc([O-])c21,13.7 µM,≥ 200 µM,,-2.3%,,
C[n+]1cn(CC(=O)O)c2nc(NCC(=O)O)nc([O-])c21,44 µM,≥ 200 µM,,,,
C=CC[n+]1cn(CC(=O)c2ccc(O)c(C(N)=O)c2)c2nc(N)nc([O-])c21,60 µM,≥ 200 µM,,0%,,
C[n+]1cn(CCCCC(=O)O)c2nc(N)nc([O-])c21,≥ 200 µM,≥ 200 µM,,,,
CC(=O)Nc1nc([O-])c2c(n1)n(CC(=O)O)c[n+]2C,≥ 200 µM,≥ 200 µM,,,,
C[n+]1cn(CC(=O)N[C@@H](CC(=O)O)C(=O)O)c2nc(N)nc([O-])c21,33 µM,124 µM,,,,
